Experimental data: publication PMC6262736 (Pharmacology Research & Perspectives, 2018)
Where two headings read alike, the source gives them in different places.

Tests used:
severe SMA mice = settings: cited from earlier work
human MDR1 = human MDR1 (Homo sapiens, UniProt P08183); assay: Bidirectional transport assay in L‐MDR1 cells; type: in vitro ADME; settings: 1 μM
Method in brief: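 Transport run in LLC-PK1 or MDCKII cells, parental or transfected (L-MDR1 human MDR1, L-Mdr1a rodent Mdr1a, M-BCRP human BCRP, M-Bcrp rodent Bcrp). Cells were grown on semipermeable inserts and assayed bidirectionally on day 3 or 4 after seeding. Donor medium held 1 μM test compound plus 10 μM Lucifer yellow to check monolayer integrity. Receiver medium lacked phenol red, with or without inhibitor: zosuquidar 1 μM for MDR1/Mdr1a, Ko143 1 μM for BCRP/Bcrp. Reference substrates served as activity controls.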

SMN protein [1] = assay: SMN protein levels in tissues of C/C‐allele SMA mice; type: in vivo; settings: 10 mg/kg/day PO, 10 days, Study 12
Method in brief: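 Adult C/C-allele SMA mice (FVB.129(B6) background) started dosing at ~7 weeks. Dosing was once-daily oral, as a suspension in 0.5% HPMC/0.1% Tween 80. Mice were killed by CO2 1 h after the last dose; tissues were unperfused, homogenized and diluted in RIPA. SMN was measured by HTRF in duplicate (averaged) against a recombinant human SMN standard curve, and total protein by BCA. Result: SMN/total protein per treated mouse ÷ vehicle-group mean.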

[2] = Phase 1 MOONFISH trial, patients with Type 2 and 3 SMA; ref NCT03032172; cited from earlier work
[3] = monkeys; dosing in MOONFISH suspended because of it; ref not given; cited from earlier work
[4] = Predicted CSF‐to‐unbound plasma partition coefficient from L‐Mdr1a efflux ratio; parameters: species or system rat; settings: based on the rodent ER and model from ref 25
Method in brief: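 pKp,uu derived as 1/[(1−γ)+γ·ER], with γ fixed at 0.753 and ER being the efflux ratio measured in L-Mdr1a cells.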

[5] = Plasma, brain and CSF drug levels in rats; type: in vivo; settings: Wistar, rat, brain / total plasma, po, 7.5 mg/kg/day
[6] = Tissue distribution in cynomolgus monkeys; type: in vivo, cynomolgus monkeys (Macaca fascicularis); settings: for concentration at 7 days / Kp at 7 days / concentration at 6 weeks after the last dose: cynomolgus monkey, oral, 3 mg/kg/day
SMN protein [7] = assay: SMN protein levels in brain and muscle of SMNΔ7 mice; type: in vivo; settings: 7 days of once daily dosing, Study 4
SMNΔ7 mice = settings: dosed once daily for 219 days, Study 5; cited from earlier work
SMN protein [8] = settings: SUNFISH Part 1 early interim data, dose‐dependent; cited from earlier work
[9] = monkeys, Study 10, after 22 weeks' treatment‐free recovery period
[10] = two cynomolgus monkeys, Study 9

human MDR1, sequence (P08183 whole entry): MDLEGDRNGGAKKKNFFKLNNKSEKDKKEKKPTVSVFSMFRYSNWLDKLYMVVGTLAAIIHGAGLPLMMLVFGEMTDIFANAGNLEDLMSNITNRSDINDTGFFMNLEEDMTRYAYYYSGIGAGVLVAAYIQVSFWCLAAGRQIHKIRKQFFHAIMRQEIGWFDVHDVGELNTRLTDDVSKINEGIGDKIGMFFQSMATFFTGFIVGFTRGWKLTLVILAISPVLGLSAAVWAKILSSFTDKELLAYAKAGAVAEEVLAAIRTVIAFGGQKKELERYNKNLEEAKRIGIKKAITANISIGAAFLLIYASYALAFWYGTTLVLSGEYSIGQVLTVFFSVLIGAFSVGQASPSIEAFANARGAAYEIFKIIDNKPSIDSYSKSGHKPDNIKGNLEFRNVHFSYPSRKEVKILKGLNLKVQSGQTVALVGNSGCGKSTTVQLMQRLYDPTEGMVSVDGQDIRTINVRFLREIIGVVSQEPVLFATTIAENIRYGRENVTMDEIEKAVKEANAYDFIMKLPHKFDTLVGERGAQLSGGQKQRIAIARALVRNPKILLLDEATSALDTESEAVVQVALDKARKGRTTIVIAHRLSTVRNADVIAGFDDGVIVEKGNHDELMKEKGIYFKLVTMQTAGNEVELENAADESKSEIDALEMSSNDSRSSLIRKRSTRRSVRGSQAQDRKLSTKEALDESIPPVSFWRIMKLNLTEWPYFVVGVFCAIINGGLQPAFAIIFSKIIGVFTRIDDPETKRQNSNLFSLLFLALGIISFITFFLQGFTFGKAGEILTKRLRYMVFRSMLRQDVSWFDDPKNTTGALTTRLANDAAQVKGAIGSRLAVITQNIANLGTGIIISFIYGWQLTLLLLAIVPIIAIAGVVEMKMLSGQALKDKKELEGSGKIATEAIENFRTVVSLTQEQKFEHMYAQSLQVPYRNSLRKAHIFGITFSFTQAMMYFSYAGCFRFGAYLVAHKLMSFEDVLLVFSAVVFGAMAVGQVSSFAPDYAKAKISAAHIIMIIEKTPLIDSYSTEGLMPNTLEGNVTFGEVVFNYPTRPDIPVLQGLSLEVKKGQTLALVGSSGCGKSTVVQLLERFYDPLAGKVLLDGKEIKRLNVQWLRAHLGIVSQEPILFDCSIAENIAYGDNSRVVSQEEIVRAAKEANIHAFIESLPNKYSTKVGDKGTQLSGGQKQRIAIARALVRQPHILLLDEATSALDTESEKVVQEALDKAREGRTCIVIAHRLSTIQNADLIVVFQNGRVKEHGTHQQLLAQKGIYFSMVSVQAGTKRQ

## nusinersen
Severe SMA mice; intracerebroventricular administration
  median lifespan: 16 days
Severe SMA mice; subcutaneous injections
  median lifespan: 108 days

## CCc1nc(C)cn2nc(-c3cc(=O)n4cc(C5CCN(C)CC5)cc(C)c4n3)cc12 [RG7800, 2‐(4‐ethyl‐6‐methyl‐pyrazolo[1,5‐a]pyrazin‐2‐yl)‐9‐methyl‐7‐(1‐methyl‐4‐piperidyl)pyrido[1,2‐a]pyrimidin‐4‐one]
Human MDR1
  substrate of human MDR1: not a substrate of human MDR1
SMN protein [1]
  SMN protein increase from baseline in heart: 31%
  SMN protein increase from baseline in muscle: 23%
  SMN protein increase in pancreas: fourfold
[2]
  serious adverse events: no serious adverse events were reported
[3]
  findings in long‐term nonclinical safety studies: off‐target retinal findings

## Cc1cn2nc(-c3cc(=O)n4cc(N5CCNC6(CC6)C5)ccc4n3)cc(C)c2n1 [risdiplam, 7‐(4,7‐diazaspiro[2.5]octan‐7‐yl)‐2‐(2,8‐dimethylimidazo[1,2‐b]pyridazin‐6‐yl)pyrido[1,2‐a]pyrimidin‐4‐one]
[4]
  predicted CSF‐to‐unbound plasma partition coefficient (pKp,uu): 0.33
[5]
  Kp at 90 days: 0.92
[6]; CSF
  concentration at 7 days: 53.5 ng/mL
[6]; bone marrow / plasma
  Kp at 7 days: ~5
[6]; brain
  concentration at 7 days: 783 ng/g
[6]; duodenum
  concentration at 6 weeks after the last dose: < 1 ng/g
[6]; kidney / plasma
  Kp at 7 days: 10
[6]; kidney
  concentration at 6 weeks after the last dose: ~4 ng/g
[6]; larynx
  concentration at 6 weeks after the last dose: < 1 ng/g
[6]; liver
  concentration at 6 weeks after the last dose: ~4 ng/g
[6]; muscle
  concentration at 7 days: 668 ng/g
[6]; plasma (unbound)
  concentration at 7 days: 119 ng/mL
[6]; plasma
  concentration at 7 days: 794 ng/mL
[6]; spleen / plasma
  Kp at 7 days: ~5
[6]; spleen
  concentration at 6 weeks after the last dose: < 1 ng/g
[6]; [9]
  drug level in CSF: below the limit of quantification (BLQ)
  drug level in brain: below the limit of quantification (BLQ)
  drug level in plasma: below the limit of quantification (BLQ)
[6]; monkeys, Study 10, n = 22
  average cortex/brain stem concentrations ratio: 1.10
[6]; [10]
  difference of brain drug level from total plasma concentration: less than 30%
  difference of heart drug level from total plasma concentration: less than 30%
  difference of larynx drug level from total plasma concentration: less than 30%
  difference of muscle drug level from total plasma concentration: less than 30%
SMN protein [7]; 0.1 mg/kg/day
  increase in SMN protein levels in brain: 28%
  increase in SMN protein levels in muscle: 32%
SMN protein [7]; 1 mg/kg/day
  increase in SMN protein levels in brain: 206%
  increase in SMN protein levels in muscle: 210%
SMNΔ7 mice
  survival of SMNΔ7 mice: prolonged survival
SMN protein [8]
  average increase in functional SMN protein in the blood of patients with SMA: up to 2.5 fold
